Experimental data taken from ChEMBL document CHEMBL2429751, “Diterpenoids and sesquiterpenoids from the roots of Illicium majus” (J Nat Prod, 2013).
The source made the active and inactive calls. The calls are words filed in the database; no cut-off is given here.

Legend:
Coxsackievirus B3 [1] = test: Selectivity index, ratio of TC50 for African green monkey Vero cells to IC50 for Coxsackievirus B3; format: toxicity, cell-based; settings: read-out: Selectivity Index
How it was run: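 SI is TC50/IC50. TC50 comes from 48 h Vero CPE cytotoxicity and IC50 from Cox B3 (100 TCID50) CPE inhibition in Vero cells, both by Reed–Muench analysis.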

Coxsackievirus B3 [2] = test: Antiviral activity against Coxsackievirus B3 infected in African green monkey Vero cells assessed as protection against virus-induced cytopathic effect after 48 hrs by Reed-Muench analysis; format: functional, organism-based; design: unit not given here
How it was run: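 Confluent Vero monolayers were infected with 100 TCID50 Cox B3 and allowed 1 h adsorption at 37 °C. Cells were PBS-washed, then kept at 37 °C in maintenance medium with 2% FBS, with or without graded compound concentrations. CPE was scored once virus controls reached 4+, and IC50 was derived by Reed–Muench analysis.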

Vero = test: Cytotoxicity against African green monkey Vero cells after 48 hrs by Reed-Muench analysis; format: cell-based; design: unit not given here; settings: chlorocebus sabaeus
How it was run: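 Vero cells were seeded and, after 24 h, exposed to graded compound concentrations for 48 h at 37 °C under 5% CO2. Cell damage was scored microscopically as CPE, and TC50 was calculated by Reed–Muench analysis.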

| IC50 (Coxsackievirus B3 [2]) | SMILES | selectivity ratio (Coxsackievirus B3 [1]) | TC50 (Vero) | Activity (Coxsackievirus B3 [2]) |
| --- | --- | --- | --- | --- |
| 12.8 | C[C@@H](CO)c1ccc2c(c1)CC[C@H]1[C@@](C)(C(=O)O)CCC[C@]21C | 5.2 | 66.7 | – |
| – | CC(C)(O)c1ccc2c(c1)C(=O)C[C@H]1[C@@](C)(CO)CCC[C@]21C | – | – | inactive |
| – | C[C@]1(CO)CCC[C@]2(C)c3ccc([C@@](C)(O)CO)cc3CC[C@@H]12 | – | – | inactive |
| 51.7 | C[C@@]12COC(=O)[C@]1(C)[C@@H](O)[C@@]13CC(=O)O[C@@]21CC=C3CO[C@@H]1O[C@H](CO)[C@@H](O)[C@H](O)[C@H]1O | 3.9 | 200 | – |
| 22.2 | C[C@](O)(CO)c1ccc2c(c1)CC[C@H]1[C@@](C)(C(=O)O)CCC[C@]21C | 6.2 | 138.7 | – |
| – | C[C@@H]1CC[C@@]23O[C@@]4(O)C[C@@]12[C@@H](O)C(=O)OC[C@@]3(CO[C@@H]1O[C@H](CO)[C@@H](O)[C@H](O)[C@H]1O)[C@@]4(C)O | – | – | inactive |
| – | C[C@@]12COC(=O)[C@]1(C)[C@@H](OC(=O)c1ccccc1)[C@]13CC(=O)O[C@@]1(C)CC[C@]23O | – | – | inactive |
| – | C[C@]1(CO)CCC[C@]2(C)c3ccc([C@](C)(O)CO)cc3CC[C@@H]12 | – | – | inactive |
| 17.4 | C[C@H](CO)c1ccc2c(c1)CC[C@H]1[C@@](C)(C(=O)O)CCC[C@]21C | 8 | 138.7 | – |
| – | CC(C)c1ccc2c(c1)CC[C@H]1[C@@](C)(C(=O)O)CCC[C@]21C | 6.7 | – | – |
| 66.7 | CC1=C(C(=O)O[C@@]23OC[C@]4(C)[C@@]5(O)CC[C@@H](C)[C@@]5(CC(=O)[C@]24C)[C@H]3O)CCC1=O | 3 | 200 | – |
| – | CC(C)(O)c1ccc2c(c1)C(=O)C[C@H]1[C@@](C)(C(=O)O)CCC[C@]21C | 3.9 | – | – |
| 66.7 | C[C@@H]1CC[C@@]23O[C@@]4(O)C[C@@]12[C@@H](O)C(=O)OC[C@@]3(CO)[C@@]4(C)O | 3 | 200 | – |
